Molecules are shown by their SMILES.

System in the first series: not listed separately
Nature of the series: Cmax wa determined in rat plasma at 30 mg/kg after po administration. Set-up: dose 30 mg/kg, route oral. The class given is ADME, organism-based. An outline of the steps:
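Rats were dosed orally at 30 mg/kg. The read-out was the peak plasma concentration (Cmax), reported in ng/mL.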
Take `O=C(CC1CN2CCC1CC2)c1cc2ccccc2s1` (stereo in doubt; 15b): the highest level (Cmax) was 0.27 µg/mL.
The same measure, in the same setting: the figure for `c1ccc2sc(CCC3CN4CCC3CC4)cc2c1` (stereo in doubt; 16b) is 0.45 µg/mL.

The target in the next series is T1, Neuronal acetylcholine receptor subunit alpha-7 (Rattus norvegicus, UniProt Q05941). Nature of the series: Binding affinities for the alpha 7 nicotinic acetylcholine receptor was determined in PC12 cells. The class given is cell-based, PC-12.
T1 sequence (Q05941 whole entry): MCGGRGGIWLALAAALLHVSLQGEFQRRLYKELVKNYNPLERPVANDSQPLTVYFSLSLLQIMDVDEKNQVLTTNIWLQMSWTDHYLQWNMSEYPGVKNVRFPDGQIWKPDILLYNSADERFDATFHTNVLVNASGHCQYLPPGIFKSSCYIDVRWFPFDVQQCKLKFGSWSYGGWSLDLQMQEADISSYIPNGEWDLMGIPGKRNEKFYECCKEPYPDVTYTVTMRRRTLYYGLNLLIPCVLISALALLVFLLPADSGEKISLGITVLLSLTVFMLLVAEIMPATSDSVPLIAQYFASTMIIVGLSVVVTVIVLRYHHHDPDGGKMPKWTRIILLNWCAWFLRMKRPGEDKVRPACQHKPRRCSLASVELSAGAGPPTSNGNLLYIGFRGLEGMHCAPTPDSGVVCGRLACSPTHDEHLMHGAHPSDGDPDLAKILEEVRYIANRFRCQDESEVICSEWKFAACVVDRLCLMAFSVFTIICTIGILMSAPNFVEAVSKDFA
Compound `c1ccc2cc(COC3CN4CCC3CC4)ccc2c1` (configuration not stated) came in with an IC50 of 0.15 µM. This lies in the sub-micromolar range.
In turn, `c1ccc2c(COC3CN4CCC3CC4)cccc2c1` (configuration not stated) returned an IC50 of 0.73 µM.

The next series has as its target T1, Neuronal acetylcholine receptor subunit alpha-7. Nature of the series: Alpha 7 nicotinic acetylcholine receptor binding activity in PC12 cells. The class given is cell-based, PC-12.
With `c1ccc2sc(CCCC3CN4CCC3CC4)cc2c1` (configuration not stated), the IC50 worked out at 0.37 µM.
For the compound `O=C(CC1CN2CCC1CC2)c1cc2ccccc2s1` (single isomer, unassigned; (-)), the IC50 was 0.17 µM.
In turn, `c1ccc2sc(CO[C@@H]3CN4CCC3CC4)cc2c1` had an IC50 of 0.026 µM.
Still for that read-out and setting: the result for `c1ccc2sc(CCC3CN4CCC3CC4)cc2c1` (stereo in doubt; (-)-16b) reads 0.22 µM; that for `c1ccc2sc(CO[C@H]3CN4CCC3CC4)cc2c1`, 0.515 µM; that for `O=C(CC1CN2CCC1CC2)c1cc2ccccc2s1` (stereo in doubt; 15b), 0.15 µM.
With `c1ccc2sc(CCC3CN4CCC3CC4)cc2c1` (single isomer, unassigned; (+)), the IC50 turned out to be 0.065 µM. Against the preceding compound, the IC50 is about 2.3-fold lower.
`c1ccc2sc(CC3CN4CCC3CC4)cc2c1` (configuration not stated) showed a concentration for half-maximal inhibition (IC50) of 0.11 µM.
On to `O=C(CC1CN2CCC1CC2)c1cc2ccccc2s1` (single isomer, unassigned; (+)), for which the concentration for half-maximal inhibition (IC50) was 0.13 µM. The IC50 values of the last two compounds are within 1.5-fold of each other.
Compound `c1ccc2sc(CCC3CN4CCC3CC4)cc2c1` (stereo in doubt; 16b) displayed a 50% inhibitory concentration (IC50) of 0.023 µM.
`O=C(c1cc2ccccc2s1)C1CN2CCC1CC2` (configuration not stated) registered an IC50 of 0.95 µM.
Turning to `c1ccc2sc(COC3CN4CCC3CC4)cc2c1` (configuration not stated), the 50% inhibitory concentration (IC50) amounted to 0.059 µM. This IC50 is about 16-fold lower than that of the compound before.
Take `COc1ccc(Cc2cccnc2-c2cccnc2)c(OC)c1`: the IC50 came out at 0.76 µM.

Usually Cmax stands for the highest concentration seen after dosing. A word on the IC50: it is the midpoint of a concentration-inhibition curve. A low value points to inhibition by little substance.

The record behind these values is ChEMBL document CHEMBL1146809, “(+)-3-[2-(Benzo[b]thiophen-2-yl)-2-oxoethyl]-1-azabicyclo[2.2.2]octane as potent agonists for the alpha7 nicotinic acetylcholine receptor” (Bioorg Med Chem Lett, 2004).
